Measurements collected from several papers.
Each line is one published result; the experiments were not run side by side.
INSR: Insulin receptor (INSR, Homo sapiens, UniProt P06213)
INSR phosphorylated: Insulin receptor, phosphorylated (INSR, Homo sapiens, UniProt P06213)

| SMILES | target | observed | action | method | tested at | measurement | result |
| --- | --- | --- | --- | --- | --- | --- | --- |
| O=C1NC(=O)c2cc(Nc3ccc(F)cc3)c(Nc3ccc(F)cc3)cc21 | INSR | cell-free assay | – | – | 0.5 µM | remaining signal | 98.3% |
| Cc1ccc(C(=O)NCc2ccsc2)cc1C#Cc1cn(C(C)C)c2ncnc(N)c12 | INSR phosphorylated | enzyme activity | inhibitor | – | 1 µM | activity vs control | 95% |
| N#CCCc1ccc2c(c1)-c1[nH]c3ccc([N+](=O)[O-])cc3c1CC(=O)N2 | INSR | cell-free assay | – | – | 0.5 µM | remaining signal | 94.1% |
| O=C(CSc1nc2nccnc2c(=O)n1CCc1ccccc1)Nc1nccs1 | INSR | enzyme activity | inhibitor | – | 10 µM | inhibition | 5% |
| CSc1cccnc1N1CCN(Cc2nc3ccccc3[nH]2)CC1 | INSR | cell-free assay | – | competition with immobilised ligand | 1 µM | remaining binding | 85% |
| CN(C)C1CCN(CC#Cc2nn(C3CCCC3)c3nc(NCc4ccccc4)ncc23)C1 (centres unmarked) | INSR | enzyme activity | inhibitor | FRET | 0.1 µM | inhibition | 7% |
| Cc1ccc(Nc2nccc(N(C)c3ccc4c(C)n(C)nc4c3)n2)cc1S(N)(=O)=O | INSR | enzyme activity | inhibitor | – | 10 µM | inhibition | 27% |
| CC/C(=N\NC(=O)NCc1cccc(O)c1)c1ccc(O)c(C)c1O | INSR | enzyme activity | inhibitor | – | 0.1 µM | inhibition | 0.1% |
| CN1CC(Oc2cnc(C#N)cc2-c2ccn3nc(NC(=O)C4CC4)cc3c2)C1 | INSR | enzyme activity | inhibitor | – | 1 µM | inhibition | -2% |
| Nc1ncnc2occ(-c3ccc(NC(=O)Nc4cc(C(F)(F)F)ccc4F)cc3)c12 | INSR | cell-free assay | – | – | 20 µM | remaining signal | 3.2% |
| Cc1cc(NC(=O)c2cccc3cc(-c4cccc5[nH]nc(N)c45)ccc23)ccc1F | INSR phosphorylated | enzyme activity | inhibitor | – | 0.1 µM | activity vs control | 91% |
| CCC(=N\O)/C(C)=C/c1ccc(F)cc1 | INSR | cell-free assay | – | competition with immobilised ligand | 1 µM | remaining binding | 100% |
| CNCc1ccc(-c2cc(-c3nc(-c4ccc(S(=O)(=O)C(C)C)cc4)cnc3N)on2)cc1 | INSR | enzyme activity | inhibitor | – | 2 µM | inhibition | 0% |
| O=C1CCc2cc(Nc3cc(OC4CCOCC4)c([N+](=O)[O-])cc3Cl)ccc2N1 | INSR | cell-free assay | – | competition with immobilised ligand | 1 µM | remaining binding | 93% |
| COc1cc(/C=C/C(=O)CC(=O)/C=C/c2ccc(O)c(OC)c2)ccc1O | INSR | enzyme activity | inhibitor | – | 1 µM | activity vs control | 46% |
| O=C(NS(=O)(=O)c1ccc(NCC2CCOCC2)c([N+](=O)[O-])c1)c1ccc(N2CCN(Cc3ccc(C(F)(F)F)cc3-c3ccc(Cl)cc3)CC2)cc1Oc1cnc2[nH]ccc2c1 | INSR | cell-free assay | – | competition with immobilised ligand | 1 µM | remaining binding | 89% |
| COc1cc2ncnc(Nc3ccc(Oc4ccccc4)cc3C)c2cc1OC | INSR | enzyme activity | inhibitor | – | 1 µM | inhibition | -1% |
| FC(F)(F)c1ccc2c(c1)nc(-c1cccnc1)n2C1CC1 | INSR | cell-free assay | – | competition with immobilised ligand | 1 µM | remaining binding | 100% |
| Cc1ccc(NC(=O)c2ccc(C)c(C(F)(F)F)c2)cc1C#Cc1nn(C2CCC(O)CC2)c2ncnc(N)c12 (centres unmarked) | INSR | cell-free assay | – | – | 10 µM | remaining signal | 97% |
| CC(C)(O)c1cncc(-c2nc3ccc(F)cc3n2C2CC2)c1 | INSR | cell-free assay | – | competition with immobilised ligand | 1 µM | remaining binding | 100% |
| CC(C)c1ccc(NC(=O)c2cccs2)c(-c2nc3ccccc3[nH]c2=O)c1 | INSR | enzyme activity | inhibitor | – | 1 µM | activity vs control | 91% |
| C[C@@H]1CCN(C(=O)CC#N)C[C@@H]1N(C)c1ncnc2[nH]ccc12 | INSR | cell-free assay | – | – | 0.5 µM | remaining signal | 101% |
| O=C(O)[C@H]1[C@H](Cn2nnc3ccccc3c2=O)CC[C@@H]1C(=O)c1ccc(OCCC2CCOCC2)cc1 | INSR | cell-free assay | – | competition with immobilised ligand | 1 µM | remaining binding | 78% |
